Experimental data gathered from unrelated publications.
HTR2B: 5-hydroxytryptamine receptor 2B (HTR2B, Homo sapiens, UniProt P41595)
Neuronal acetylcholine receptor; alpha3/beta4: Neuronal acetylcholine receptor; alpha3/beta4 (Rattus norvegicus, UniProt P04757+P12392)

For `CN(C)C(=N)N=C(N)N`, the Ki was 1180 µM (speB (Escherichia coli, UniProt P60651); enzyme activity, inhibitor, absorbance; pH 6.5).
`O=S(=O)(O)c1ccc2c(N=Nc3c(O)ccc4ccccc34)cccc2c1` has an IC50 of 32 µM (Bcl-2-related protein A1 (Mus musculus, UniProt Q07440, C113S/P104K); ligand displacement, FP).
`CC(C)N(CCc1c[nH]c2cccc(OC(=O)CCCC(=O)O)c12)C(C)C` has an IC50 of 3.6 µM (HTR2B; ligand displacement, radioligand).
The IC50 of `CNC(=O)c1ccc(-c2cnn3ccc(C(=O)N(C)c4ccc(Cl)c(C(=O)OC)c4)cc23)cc1` is reported as greater than 30 µM (HTR2B; cell-free assay).
For `CC[C@H](C)[C@H](NC(C)=O)C(=O)N[C@@H](CCC(=O)O)C(=O)N[C@H](C(=O)N[C@H](C=O)CC(=O)O)[C@@H](C)O`, the IC50 was 0.555 µM (Caspase-4 (CASP4, Homo sapiens, UniProt P49662); enzyme activity, inhibitor).
The Ki of `Cn1ccc2cc3c(cc21)CCN3C(=O)Nc1cccnc1` is reported as 0.0064 µM (HTR2B; ligand displacement, radioligand).
The IC50 of `COc1ccc2c3c([nH]c2c1)CCN(C)CC3` is reported as 31.4 µM (Neuronal acetylcholine receptor; alpha3/beta4; ion current, antagonist, two-electrode voltage clamp; oocytes).
The IC50 of `Cc1cc(-c2ccccc2)nnc1NCCN1CCNCC1` is reported as 0.054 µM (HTR2B; calcium signal, antagonist, fluorescence).
The IC50 of `COC(=O)c1cc(N(C)C(=O)c2ccn3ncc(-c4ccc(C(=O)O)cc4)c3c2)ccc1Cl` is reported as greater than 30 µM (Rho-associated protein kinase 2 (ROCK2, Homo sapiens, UniProt O75116); enzyme activity, inhibitor).
`COc1ccc2[nH]c3c(c2c1)CCN(C)CC3` has an IC50 of 21.3 µM (Neuronal acetylcholine receptor; alpha3/beta4; ion current, antagonist, two-electrode voltage clamp; oocytes).
